According to ChEMBL document CHEMBL1126285, “Novel benzothiophene-, benzofuran-, and naphthalenecarboxamidotetrazoles as potential antiallergy agents” (J Med Chem, 1992):

Tests used:
Homo sapiens [1] = species: Homo sapiens; experiment: Evaluated for the inhibition of human basophil histamine release stimulated by anti-Immunoglobulin E (IgE) at a concentration of 33 uM; assay type: functional
Method in brief: (§1)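 Whole blood from well-characterized allergic donors; after red-cell sedimentation, leukocytes were washed and resuspended in buffer, preincubated with compound, then challenged with anti-IgE. Histamine was read by automated fluorometric assay, with inhibition taken against anti-IgE-challenged nondrug controls. IC50 runs used 3-fold steps over 1-100 μM.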

Homo sapiens [2] = species: Homo sapiens; experiment: Evaluated for the inhibition of human basophil histamine release stimulated by anti-Immunoglobulin E (IgE) at a concentration of 10 uM; assay type: functional; method in brief: as §1
Homo sapiens [3] = species: Homo sapiens; experiment: Evaluated for the inhibition of human basophil histamine release stimulated by anti-Immunoglobulin E (IgE) at a concentration of 10 uM; inactive; assay type: functional; method in brief: as §1
[4] = Compound was evaluated for the inhibition of superoxide (O2 -) anion release from human neutrophils at 100 uM; inactive; assay type: functional
Method in brief: (§2)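 Neutrophil preparations (~98% purity) were isolated by Ficoll-Hypaque gradient centrifugation of anticoagulant-treated venous blood and stimulated with serum-opsonized zymosan. Respiratory burst was read as superoxide-mediated reduction of cytochrome C.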

Homo sapiens [5] = species: Homo sapiens; experiment: Evaluated for the inhibition of superoxide (O2 -) anion release from human neutrophils; assay type: functional; method in brief: as §2
Homo sapiens [6] = species: Homo sapiens; experiment: Inhibition of anti-IgE stimulated release of Thromboxane B2 (TXB2) from human chopped lung by 50% of control value; assay type: functional
Method in brief: (§3)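 Human lung tissue (~400 mg portions) was incubated 10 min in Tyrode's buffer at 37 °C, dosed with drug or vehicle, and challenged 10 min later with anti-IgE (final 3:1000) for 30 min. Supernatant leukotrienes or thromboxane were measured by RIA kits, giving the concentration for 50% inhibition of control release.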

Homo sapiens [7] = species: Homo sapiens; experiment: Inhibition of anti-IgE stimulated release of histamine from human chopped lung by 50% of control value; assay type: functional
Method in brief: (§4)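 Human lung tissue was washed, and ~400 mg portions were placed in 37 °C buffer. After 10 min in Tyrode's buffer, drug or vehicle was added; 10 min later, tissue was challenged with anti-IgE (final dilution 3:1000) for 30 min. Supernatant histamine was assayed, giving the concentration for 50% inhibition versus control.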

Homo sapiens [8] = species: Homo sapiens; experiment: Inhibition of anti-IgE stimulated release of leukotriene C4/D4 (LTC4/D4) from human chopped lung by 50% of control value; assay type: functional; method in brief: as §3
[9] = Compound was evaluated for the inhibition of human basophil histamine release stimulated by anti-Immunoglobulin E (IgE) at a concentration of 33 uM; inactive; assay type: functional; method in brief: as §1
[10] = molecular target: T1, Eosinophil peroxidase (Homo sapiens) (UniProt P11678); experiment: Compound was evaluated for the inhibition of serum-opsonized zymosan stimulated eosinophil peroxidase release from human eosinophil; Inactive; assay type: functional; conditions: concentration not given here
T1 sequence (whole entry): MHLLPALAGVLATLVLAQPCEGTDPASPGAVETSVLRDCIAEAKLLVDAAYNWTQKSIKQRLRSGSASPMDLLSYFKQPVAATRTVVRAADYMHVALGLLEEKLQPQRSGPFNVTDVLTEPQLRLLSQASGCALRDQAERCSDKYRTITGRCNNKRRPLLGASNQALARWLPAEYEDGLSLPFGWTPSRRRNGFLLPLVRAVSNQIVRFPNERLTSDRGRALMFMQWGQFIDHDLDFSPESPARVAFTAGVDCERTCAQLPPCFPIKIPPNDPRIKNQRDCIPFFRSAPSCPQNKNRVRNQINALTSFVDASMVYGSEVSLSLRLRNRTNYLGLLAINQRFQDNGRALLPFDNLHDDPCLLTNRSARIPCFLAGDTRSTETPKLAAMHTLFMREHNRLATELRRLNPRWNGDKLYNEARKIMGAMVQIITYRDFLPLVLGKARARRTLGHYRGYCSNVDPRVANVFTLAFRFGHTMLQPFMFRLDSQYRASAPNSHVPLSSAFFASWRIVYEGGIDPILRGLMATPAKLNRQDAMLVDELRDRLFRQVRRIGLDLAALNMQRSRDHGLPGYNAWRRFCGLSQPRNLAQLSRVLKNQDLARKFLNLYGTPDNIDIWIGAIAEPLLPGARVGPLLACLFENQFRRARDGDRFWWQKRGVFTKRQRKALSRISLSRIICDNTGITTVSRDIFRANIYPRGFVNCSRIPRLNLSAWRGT

[11] = Compound was evaluated for the inhibition of anti-IgE stimulated histamine release from human basophil; assay type: functional; method in brief: as §1
[12] = Concentration inhibiting anti-IgE stimulated release of histamine from human chopped lung by 50% of control value; assay type: functional, tissue-based; method in brief: as §4
Homo sapiens [13] = species: Homo sapiens; experiment: Compound was evaluated for the inhibition of anti-IgE stimulated TXB2 release from human basophil; assay type: functional
Homo sapiens [14] = species: Homo sapiens; experiment: Compound was evaluated for the inhibition of serum-opsonized zymosan stimulated TXB2 release from human neutrophil; assay type: functional
Method in brief: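 Human polymorphonuclear leukocytes (~98% neutrophils) came from anticoagulant-treated venous blood via Ficoll-Hypaque centrifugation. They were stimulated with serum-opsonized zymosan, and TxB2 release was measured by radioimmunoassay.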

[15] = Concentration inhibiting anti-IgE stimulated release of leukotriene C4/D4 (LTC4/D4) from human chopped lung by 50% of control value; assay type: functional, tissue-based; method in brief: as §3
[16] = Compound was evaluated for the inhibition of serum-opsonized zymosan stimulated superoxide (O2-) release from human eosinophil; assay type: functional
Method in brief: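 Eosinophils were enriched above 95% purity by discontinuous Percoll gradient centrifugation after Ficoll-Hypaque separation of venous blood leukocytes. Cells were stimulated with serum-opsonized zymosan, and superoxide was measured as cytochrome C reduction.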

[17] = Compound was evaluated for the inhibition of serum-opsonized zymosan stimulated superoxide (O2-) release from human neutrophil; assay type: functional; method in brief: as §2

| SMILES | inhibition at 33 µM (Homo sapiens [1]) | inhibition at 10 µM (Homo sapiens [2]) | inhibition at 10 µM (Homo sapiens [3]) | IC50 (Homo sapiens [5]) | further results |
| --- | --- | --- | --- | --- | --- |
| COc1ccc2c(OC(C)C)c(C(=O)Nc3nn[nH]n3)ccc2c1 | 72.7% | 31.3% |  |  |  |
| CC(C)Oc1c(C(=O)Nc2nn[nH]n2)sc2ccc([N+](=O)[O-])cc12 | 53% |  | < 25% |  | inhibition at 100 µM [4]: < 5% |
| COc1cc2sc(C(=O)Nc3nn[nH]n3)c(OCc3ccccc3)c2cc1OC | 90.7% | 90.3% |  | 40 µM | IC50 (Homo sapiens [6]): < 0.74 µM; IC50 (Homo sapiens [7]): 2.5 µM; IC50 (Homo sapiens [8]): 1.3 µM |
| COc1ccc2c(OC(C)C)c(C(=O)Nc3nn[nH]n3)sc2c1Cl |  |  | < 25% | > 100 µM | inhibition at 33 µM [9]: < 25% |
| CC(C)Oc1c(C(=O)Nc2nn[nH]n2)sc2ccc(O)cc12 | 86% |  | < 25% | 47.8 µM |  |
| COc1ccc2oc(C(=O)Nc3nn[nH]n3)c(OC(C)C)c2c1 | 43.3% |  | < 25% | > 100 µM |  |
| COc1ccc2c(OC(C)C)c(C(=O)Nc3nn[nH]n3)oc2c1 | 99.5% | 77% |  | 42.5 µM |  |
| COc1cc2sc(C(=O)Nc3nn[nH]n3)c(Oc3ccccc3)c2cc1OC | 93.6% | 96% |  | 5.7 µM | IC50 (Homo sapiens [6]): < 0.75 µM; IC50 (Homo sapiens [7]): 4.9 µM; IC50 (Homo sapiens [8]): 9.7 µM |
| COc1ccc2c(c1)c(OC(C)C)c(C(=O)Nc1nn[nH]n1)n2-c1ccccc1 | 82% | 46% |  | > 100 µM | IC50 (Homo sapiens [6]): 12 µM; IC50 (Homo sapiens [7]): 11 µM; IC50 (Homo sapiens [8]): 12 µM |
| CC(C)Oc1c(C(=O)Nc2nn[nH]n2)sc2ccccc12 | 65.8% | 27.5% |  | > 100 µM |  |
| COc1ccc2sc(C(=O)Nc3nn[nH]n3)c(OC(C)(C)C)c2c1 | 100% | 62% |  | > 100 µM |  |
| CC(C)Oc1c(C(=O)Nc2nn[nH]n2)sc2ccc(OCc3ccccc3)cc12 | 41.6% |  | < 25% | > 100 µM |  |
| CC(C)Oc1c(C(=O)Nc2nn[nH]n2)sc2ccc(Cl)cc12 | 92% | 73% |  | > 100 µM |  |
| COc1ccc2sc(C(=O)Nc3nn[nH]n3)c(OCc3ccccc3)c2c1 | 84.5% | 80.8% |  | 23.4 µM |  |
| COc1ccc2sc(C(=O)Nc3nn[nH]n3)c(Oc3ccccc3)c2c1 | 91.3% | 96.3% |  | 10.1 µM | IC50 (Homo sapiens [6]): 4.9 µM; IC50 (Homo sapiens [7]): 3.5 µM; IC50 (Homo sapiens [8]): 1.1 µM |
| COc1ccc2sc(C(=O)Nc3nnn[nH]3)c(OC(C)C)c2c1 | 97.3% | 94.7% |  | 14.5 µM | inhibition [10]: < 20%; IC50 [11]: 1.1 µM; IC50 [12]: 2.3 µM; IC50 (Homo sapiens [13]): 0.2 µM; IC50 (Homo sapiens [14]): 4.5 µM; IC50 [15]: 0.3 µM; IC50 [16]: 5.5 µM; IC50 [17]: 14.5 µM; IC50 (Homo sapiens [6]): 0.3 µM |
| COc1ccc2c(OC(C)C)c(C(=O)Nc3nn[nH]n3)sc2c1 | 88.6% | 92% |  | 37 µM | IC50 (Homo sapiens [6]): 0.3 µM; IC50 (Homo sapiens [7]): 0.9 µM; IC50 (Homo sapiens [8]): 0.4 µM |
| CC(C)Oc1c(C(=O)Nc2nn[nH]n2)sc2ccc(Oc3ccccc3)cc12 | 55% |  | < 25% | > 100 µM |  |
| Cc1ccc2sc(C(=O)Nc3nn[nH]n3)c(OC(C)C)c2c1 |  |  | < 25% |  | inhibition at 100 µM [4]: < 5%; inhibition at 33 µM [9]: < 25% |
| COc1ccc2sc(C(=O)Nc3nn[nH]n3)c(OC)c2c1 | 97.3% | 59.8% |  | > 100 µM |  |
| COc1cc2sc(C(=O)Nc3nn[nH]n3)c(OC(C)C)c2cc1OC | 81.7% | 80% |  | 17.7 µM | IC50 (Homo sapiens [6]): < 0.75 µM; IC50 (Homo sapiens [7]): 4.5 µM; IC50 (Homo sapiens [8]): 0.3 µM |
| COc1cccc2c(OC(C)C)c(C(=O)Nc3nn[nH]n3)sc12 | < 25% |  | < 25% | > 100 µM |  |
| CCCc1c2oc(C(=O)O)cc(=O)c2cc2c(=O)cc(C(=O)O)n(CC)c12 [NEDOCROMIL] |  |  | < 25% |  | inhibition at 33 µM [9]: < 25% |
| COc1ccc2ccc(C(=O)Nc3nn[nH]n3)c(OC(C)C)c2c1 | 90.5% | 51% |  | > 100 µM |  |
| CCOc1c(C(=O)Nc2nn[nH]n2)sc2ccc(OC)cc12 | 98% | 92.5% |  | > 100 µM |  |
